CHOP inh: inhibitors of CHOP promoter induction, primary screen, cell-based, unfolded protein response, luciferase reporter. CHO-K1 CHOP-promoter luciferase, tunicamycin-induced, 15-18 h. inhibition, % at 10 µM. 220,000 tested, 3.8% active. AID 2732, 2010;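 active means compounds that reduced the stress-induced luciferase reporter signal by more than about 70% of percent inhibition, limit read from the data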;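 further: 0% = tunicamycin plus vehicle and 100% = wells without tunicamycin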
PREPL inh: PREPL enzyme inhibitors, primary screen, biochemical, fluorescence polarization | Prolyl endopeptidase-like (Homo sapiens), Q4J6C6 | recombinant PREPL, fluorescence polarization activity-based probe | inhibition, % at 5.96 µM | 320,000 tested, 0.68% active | AID 2751, 2010; in the data active means inhibition above about 43%;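 further: 0% = enzyme with DMSO and 100% = wells lacking enzyme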
Target sequence (Q4J6C6 whole entry, looked up): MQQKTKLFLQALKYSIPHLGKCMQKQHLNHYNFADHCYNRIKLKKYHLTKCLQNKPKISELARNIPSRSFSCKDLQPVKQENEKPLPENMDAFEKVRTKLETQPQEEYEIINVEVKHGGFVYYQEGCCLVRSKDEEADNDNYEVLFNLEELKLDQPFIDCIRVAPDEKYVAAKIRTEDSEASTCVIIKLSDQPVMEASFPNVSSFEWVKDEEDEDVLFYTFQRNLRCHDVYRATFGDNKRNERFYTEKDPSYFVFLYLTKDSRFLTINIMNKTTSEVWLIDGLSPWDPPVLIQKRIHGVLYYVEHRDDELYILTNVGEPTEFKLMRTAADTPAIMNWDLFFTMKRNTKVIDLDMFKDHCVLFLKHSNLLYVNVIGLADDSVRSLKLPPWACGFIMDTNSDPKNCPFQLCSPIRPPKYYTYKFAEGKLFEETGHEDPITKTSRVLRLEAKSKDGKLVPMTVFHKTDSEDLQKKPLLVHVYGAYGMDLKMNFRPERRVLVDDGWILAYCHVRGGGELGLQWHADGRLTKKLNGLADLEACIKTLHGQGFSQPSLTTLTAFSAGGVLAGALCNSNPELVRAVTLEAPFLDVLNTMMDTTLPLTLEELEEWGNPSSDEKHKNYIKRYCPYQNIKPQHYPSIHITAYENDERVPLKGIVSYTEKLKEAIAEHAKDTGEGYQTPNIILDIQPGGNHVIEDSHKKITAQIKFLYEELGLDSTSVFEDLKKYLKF
CSC inhib: cancer stem cell viability inhibitors, primary screen, luminescence; cancer stem cell-like cells viability; inhibition, % at 7.5 µM; 300,000 tested, 1.1% active; AID 2717, 2010; in the data active means inhibition above about 75%; tested in HMLE shEcad cells
Beta cell apopt: inhibitors of cytokine-induced beta cell apoptosis, primary screen, luminescence; INS-1E cytokine-induced death, ATP luminescence, 48 h; percent of positive-control rescue, neutral wells zero; protection from apoptosis, % (concentration not given with the values); 300,000 tested, 0.8% active;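 active means Every replicate reaches about 75%, or at least half do and their mean reaches it too, limit read from the data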;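 further: 0% = cytokine-treated negative control wells and 100% = positive control rescue; higher means more ATP so stronger rescue from cytokine killing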
T cruzi inh: inhibitors of intracellular T. cruzi growth, primary screen, luminescence, NIH3T3 host cells. AID 1885, 2009. 300,000 tested, 1.4% active. T. cruzi beta-gal in NIH3T3, 90 h. inhibition, % (concentration not given with the values);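 active means mean inhibition across valid replicates above about 55%, limit read from the data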;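 further: signal also drops with host cell toxicity which is not excluded here; 0% = plate median of DMSO wells and 100% = zero luminescence signal; higher percent means less beta-gal luminescence so fewer parasites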
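System – NIH/3T3 host cells with β-galactosidase reporter T. cruzi · Doses – single 50 nL compound addition per well in DMSO · Reagent – 5000 T. cruzi trypomastigotes/well · Medium – Low-serum DMEM with 2% FBS · Timing – ≥90 h infection period, 3 h prior cell attachment · Evaluation – parasite load inhibition, % · Technique – GalScreen luminescence, 60 min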
GRIN3A LBD mod: binders of NR3A ligand-binding domain, primary screen, biophysical, differential scanning fluorimetry, uHTS. Glutamate receptor ionotropic, NMDA 3A (GRIN3A) ligand-binding domain. Tm shift relative to glycine control, % at 25 µM. AID 1259313, 2017. 340,000 tested, 2.5% active. NR3A LBD differential scanning fluorimetry, Tm shift; 0% = protein alone, 100% = glycine-bound protein;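 active means melting temperature shift of at least 10% of the positive control shift, at one fixed dose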
The depositor's hits bear a star; · = no result shown. Rows were chosen to be rich in hits. Some 6.7% of all compounds tested hit in one or more screens of this group.

SMILES | CHOP inh | PREPL inh | CSC inhib | Beta cell apopt | T cruzi inh | GRIN3A LBD mod
CCOP1(=O)OCC2OC(n3cnc4c(N)ncnc43)C(O)C2O1 (configuration not stated) | -1 | -3 | -5 | · | -22 | 4
CCOc1ccc2nc(NC(=O)Nc3ccccc3)sc2c1 | -20 | -3 | 0 | 4 | 0 | 35*
O=C(Nc1cccc(Cl)c1)c1cccc(Oc2ccc([N+](=O)[O-])cc2Cl)c1 | 67 | -9 | 63 | 1 | -12 | 8
C=CCc1ccccc1OCC(O)CN1CCN(c2ccccc2F)CC1 (configuration not stated) | 78* | 8 | 6 | 1 | 6 | -1
Cc1cc(NCCCn2ccnc2)n2ncc(-c3ccc(Cl)cc3)c2n1 | · | 40 | 42 | 15 | 48 | -7
CCN(C(=O)Cn1cnc2c1c(=O)n(C)c(=O)n2C)C1CCCCC1 | · | 5 | -13 | 1 | · | 0
Cc1ccc2[nH]c(=O)c(C(c3nnnn3Cc3ccccc3)N3CCc4ccccc43)cc2c1 (configuration not stated) | 70* | 0 | -6 | -10 | 6 | -9
Cc1ccc(-c2nnc(SCC(=O)N/N=C/c3ccccc3C(=O)O)n2-c2ccccc2)cc1 | -6 | -4 | -5 | · | 0 | ·
CNc1nc(N)c([N+](=O)[O-])c(Nc2cccc(F)c2)n1 | 15 | -3 | 12 | 94* | -10 | 4
OC(COc1ccc2ccccc2c1Br)Cn1cnc(-c2ccccc2)c1 (configuration not stated) | 76* | -17 | 101* | 3 | 23 | 14*
Cc1ccc(NC(=O)Nc2ccc3c(c2)nnn3C)cc1C | · | 14 | -7 | -5 | 2 | -4
COc1ccc(CCN(C)c2ncnc3sccc23)cc1OC | 8 | 5 | -11 | -5 | -11 | 2
COc1ccc(C2C=C(c3ccc(Br)cc3)Nc3nc(N4C(=O)CCC4=O)nn32)cc1 (configuration not stated) | 2 | 12 | 8 | -4 | 5 | 13*
Cc1ccc(NC(=O)CN(C)C(=O)COC(=O)CCS(=O)(=O)c2ccc(C)cc2)cc1 | · | -6 | -13 | · | -5 | 5
CNC(=S)Nc1cc2oc3ccccc3c2cc1OC | · | · | -16 | 1 | -21 | 18*
CSc1cccc(NC(=O)c2ccc(NC3=NC4CS(=O)(=O)CC4S3)cc2)c1 (configuration not stated) | · | -10 | · | 2 | -3 | 28*
Cc1ccc(NC(=S)Nc2ccc3cn[nH]c3c2)cc1 | 17 | 17 | -8 | -9 | -7 | 19*
C=CCn1c(=O)c2c(nc(-n3nc(C)cc3C)n2C)n(C)c1=O | · | · | -12 | -1 | -14 | -5
COc1ccc(N2CCN(S(=O)(=O)c3cc(C)ccc3OC)CC2)cc1 | 21 | 15 | 4 | 0 | 22 | -1
c1ccc(C[n+]2c(-c3ccccc3)csc2Nc2ccccc2)cc1 | 4 | 2 | 83* | 11 | 19 | 0
Cc1ccc(-n2c(-c3ccccc3)cc(/C=N/NC(=O)CC#N)c2-c2ccccc2)cc1 | 47 | -3 | 19 | 123* | 65* | ·
Cc1ccc(-n2c(-c3ccccc3)c[n+]3c2CCC3)cc1 | 3 | 4 | -1 | 109* | 48 | 1
O=C(Nc1ncc(Cc2cccc(C(F)(F)F)c2)s1)c1ccc(-c2cccc([N+](=O)[O-])c2)o1 | 38 | 17 | 55 | 14 | 62* | 4
CC(=O)Nc1nc(C)c(-c2csc(Nc3ccccn3)n2)s1 | 50 | 15 | 25 | -2 | -7 | 22*
CC1Cc2cc(S(=O)(=O)N3CCN(c4cccc(Cl)c4)CC3)ccc2N1C(=O)C1CC1 (configuration not stated) | · | -28 | -3 | 13 | 25 | 10*
SMILES | CHOP inh | PREPL inh | CSC inhib | Beta cell apopt | T cruzi inh | GRIN3A LBD mod
O=C1C(Cl)=C(N2CCCCC2)C(=O)N1Cc1ccccc1 | 96* | -2 | 12 | -2 | 13 | -4
COc1cc(C(=O)NC23CC4CC(CC(C4)C2)C3)cc(OC)c1OC | · | · | 15 | 12 | -2 | 1
Cc1ccsc1C(=O)NC1CCCN(Cc2ccc(Cl)cc2)C1 (configuration not stated) | · | · | 0 | 3 | 44 | 2
CCOC(=O)c1c(NC(=O)C2=C(C)NC(=S)NC2c2ccc(C)cc2)sc(C)c1C (configuration not stated) | 74* | 11 | 1 | 2 | 39 | 3
COc1ccc(/C=N/Nc2ncnc(Cl)c2N)cc1OC | 17 | -2 | -15 | -14 | 4 | -11
O=Cc1ccc(-c2cccs2)s1 | · | · | · | · | · | -1
Cc1ccc(NS(=O)(=O)c2ccc(NC(=O)CN(c3cc([N+](=O)[O-])ccc3C)S(C)(=O)=O)cc2)c(C)c1 | 44 | -3 | -5 | 106* | 51 | 13*
Cc1cc(C(=O)CCl)c(C)n1CCc1ccc(F)cc1 | -407 | 4 | 56 | 34 | 73* | -1
CCc1ccc(NC(=O)CC2C(=O)N(c3cccc(C)c3)C(=O)N2C2CC2)cc1 (configuration not stated) | 7 | 6 | -9 | 3 | 9 | -2
O=C(COC(=O)CCN1C(=O)C2CC=CCC2C1=O)Nc1ccc([N+](=O)[O-])cc1 (configuration not stated) | · | 21 | -5 | -5 | · | -2
CCc1ccc2[nH]c(=O)c(CN(Cc3nnnn3C3CCCC3)C3CCCCC3)cc2c1 | 78* | 8 | · | · | -16 | -1
CN(Cc1ccccc1)C(=O)c1cccc(NC(=O)Cc2cccc(NC(=O)C3CCN(C(=O)C4CCC4)CC3)c2)c1 | · | · | · | · | · | -3
COc1ccc(NC(=O)c2ccc(-n3cccn3)c([N+](=O)[O-])c2)cc1 | 19 | -5 | -12 | 2 | 1 | 0
CCCN(C(=O)CCl)C1=CCCCC1 | 30 | 8 | -11 | -5 | 26 | -2
Cc1cc[n+](C2=C([O-])c3ccccc3C(=O)/C2=N\S(=O)(=O)c2cccs2)cc1C | -29 | -1 | -12 | -6 | 57* | 0
COc1ccc(N2C(=O)CSC23C(=O)N2c4c(cccc43)C(C)=CC2(C)C)cc1 (configuration not stated) | 75* | 5 | -7 | 2 | · | -3
O=C(CSC1=NS(=O)(=O)c2cc(F)ccc2N1)NCc1ccccc1Cl | · | -3 | -8 | · | 2 | -8
Cc1ccc(-c2nc(-c3nccc4ccccc34)oc2-c2ccccc2)cc1 | -10 | 5 | -3 | -10 | -2 | 11*
Nc1nc(-c2ccccn2)nc(N)c1Cc1c(F)cccc1Cl | 71* | 8 | 5 | 96* | 57* | -5
Cc1ccc2[nH]c(C(=O)NN=C3CCCCC3)c(-c3ccccc3)c2c1 | 65 | 12 | 30 | -3 | 5 | 0
COc1ccc(CCn2c(C)cc(C(=O)CCl)c2C)cc1OC | -146 | -3 | 47 | 0 | 47 | 1
CC(=O)NC(Cc1c[nH]c2ccccc12)C(=O)NCc1ccc2c(c1)OCO2 (configuration not stated) | -26 | 4 | -7 | -16 | -19 | 0

From PubChem BioAssay
